# Source: PubChem BioAssay
# An excerpt weighted towards active compounds, which were near 5.7% of everything screened.
# CSC inhib: cancer stem cell viability inhibitors, primary screen, luminescence | cancer stem cell-like cells viability | inhibition, % at 7.5 µM | actives 1.1% (n = 300,000); in the data active means inhibition above about 75%; inconclusive means no clear call, values can overlap the other calls; tested in HMLE shEcad cells
# Calb FLC: C. albicans growth inhibition with fluconazole, primary screen, CaCi-2 strain, Alamar Blue fluorescence; C. albicans CaCi-2 (fluconazole-resistant clinical isolate) + fluconazole, 48 h; growth inhibition, % (concentration not given with the values); actives 0.57% (n = 300,000);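 active means growth inhibition above about 58% in most replicates, limit read from the data, passing the limit was not always enough; inconclusive means exactly half the replicates above a set limit; inactive means most replicates below a set limit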;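 further: all wells also contain fluconazole at 8 µg/ml as a sub-toxic cotreatment; 0% = median of DMSO wells and 100% = median of geldanamycin control wells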
# Beta apoptosis: inhibitors of cytokine-induced beta cell apoptosis, primary screen, luminescence; INS-1E cytokine-induced death, ATP luminescence, 48 h; percent of positive-control rescue, neutral wells zero; protection from apoptosis, % (no concentration beside the values); actives 0.8% (n = 300,000); AID 435005, 2010;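 active means Every replicate reaches about 75%, or at least half do and their mean reaches it too, limit read from the data; inconclusive means At least half of replicates reach the limit but their mean does not; inactive means Under half of replicates reach the limit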;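 further: 0% = cytokine-treated negative control wells and 100% = positive control rescue; higher means more ATP so stronger rescue from cytokine killing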
# SKKanGAS inh: S. pyogenes SKKanGAS growth inhibitors in kanamycin, primary screen, streptokinase expression inhibitor project, SKKanGAS strain, BacTiter-Glo luminescence; 6 h; inhibition, % at 7.5 µM; actives 1.3% (n = 300,000);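 active means mean replicate score, as percent of positive control median, at least 50; inconclusive means mean below 50 but one replicate at or above 50; inactive means mean and every replicate below 50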;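 further: strain carries kanamycin resistance gene driven by streptokinase promoter and grows in 40 µg/ml kanamycin; loss of luminescence reflects streptokinase promoter inhibition or plain growth inhibition; 0% = median of DMSO wells and 100% = positive control at its reference dose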
# Mdm2 MdmX PPI: inhibitors of human Mdm2-MdmX association, primary screen, cell-based, luminescence, split luciferase, SaOS-2, uHTS; Protein Mdm4 (Homo sapiens) + E3 ubiquitin-protein ligase Mdm2 (Homo sapiens), …; SaOS-2 split-luciferase Mdm2/MdmX complementation; inhibition, % at 8 µM; actives 3% (n = 330,000); AID 485346, 2010;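 active means inhibition of at least 50% at 8 µM in the primary screen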
# Target sequence (O15151 whole entry, looked up): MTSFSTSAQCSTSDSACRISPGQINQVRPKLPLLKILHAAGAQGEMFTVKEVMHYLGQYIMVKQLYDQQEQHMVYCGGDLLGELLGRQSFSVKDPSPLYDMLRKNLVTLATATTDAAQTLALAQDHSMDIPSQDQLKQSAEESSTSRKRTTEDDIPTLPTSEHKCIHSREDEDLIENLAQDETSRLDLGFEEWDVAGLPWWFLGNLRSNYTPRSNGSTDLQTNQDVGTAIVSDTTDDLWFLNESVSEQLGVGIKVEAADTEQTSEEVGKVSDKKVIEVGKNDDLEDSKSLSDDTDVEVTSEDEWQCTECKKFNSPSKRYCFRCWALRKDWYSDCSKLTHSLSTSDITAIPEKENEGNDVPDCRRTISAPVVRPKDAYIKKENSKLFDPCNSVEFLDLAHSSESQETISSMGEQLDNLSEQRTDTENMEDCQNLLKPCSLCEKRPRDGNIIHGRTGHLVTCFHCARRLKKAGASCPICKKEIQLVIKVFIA
# Target sequence (Q00987 whole entry, looked up): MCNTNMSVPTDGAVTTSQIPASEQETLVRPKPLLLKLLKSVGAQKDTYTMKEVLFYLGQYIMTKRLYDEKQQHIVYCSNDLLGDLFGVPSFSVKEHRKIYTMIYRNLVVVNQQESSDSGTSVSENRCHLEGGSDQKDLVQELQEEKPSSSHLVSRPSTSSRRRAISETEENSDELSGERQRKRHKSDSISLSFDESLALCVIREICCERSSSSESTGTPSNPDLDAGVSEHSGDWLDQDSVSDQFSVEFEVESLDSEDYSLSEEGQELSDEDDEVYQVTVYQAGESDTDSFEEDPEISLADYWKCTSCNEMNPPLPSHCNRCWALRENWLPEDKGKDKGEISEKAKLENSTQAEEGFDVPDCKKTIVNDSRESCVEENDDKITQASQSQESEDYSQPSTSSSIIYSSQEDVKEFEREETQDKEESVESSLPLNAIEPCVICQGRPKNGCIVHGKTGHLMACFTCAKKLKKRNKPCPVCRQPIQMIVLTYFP
# T cruzi repl: inhibitors of intracellular T. cruzi growth, primary screen, luminescence, NIH3T3 host cells | actives 1.4% (n = 300,000) | inhibition, % (concentration not given with the values) | T. cruzi beta-gal in NIH3T3, 90 h;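 active means mean inhibition across valid replicates above about 55%, limit read from the data; inconclusive means mean below that limit but half or more replicates reach it; inactive means mean below it, under half of replicates reach it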;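 further: signal also drops with host cell toxicity which is not excluded here; 0% = plate median of DMSO wells and 100% = zero luminescence signal; higher percent means less beta-gal luminescence so fewer parasites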
#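 System: mouse NIH/3T3 fibroblasts infected with β-gal-expressing T. cruzi Tulahuen C4 / Input: NIH/3T3 cells, 5,000 per well / Buffer or medium: Low-serum DMEM with 2% FBS / Probe or stimulus: 5000 reporter trypomastigotes per well / Schedule: ≥90 h infection period, 3 h prior cell attachment / Measured by: GalScreen luminescence, 60 min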
# Mdm2-MdmX conf: Mdm2-MdmX complex disruptors, retested hits, confirmation, luminescence, single concentration; actives 55% (n = 10,000); Mdm2-MdmX binding, luminescent assay; AID 489028, 2010; inhibition, % at 8 µM; shares compounds with Mdm2 MdmX PPI; in the data active means inhibition above about 40%
# FLuc counter: full-length luciferase signal inhibition, confirmation, counter-screen for Mdm2/MdmX interaction inhibitor project, cell-based, single concentration, SaOS-2; inhibition, % at 8 µM; SaOS-2 full-length luciferase counterscreen, luminescence; actives 77% (n = 6,200); shares compounds with Mdm2 MdmX PPI; AID 504607, 2011;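 active means mean inhibition at 8 µM reaching about 37%, which flags the compound as non-specific, limit read from the data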;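 further: p53-null SaOS-2 cells with luciferase driven by a doxycycline-inducible promoter; compound on cells about two nights before reading with doxycycline added after day one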
# Numbers without * were called inactive; u = inconclusive; x = no result given.
SMILES,CSC inhib,Calb FLC,Beta apoptosis,SKKanGAS inh,Mdm2 MdmX PPI,T cruzi repl,Mdm2-MdmX conf,FLuc counter
Nc1ncn([C@@H]2O[C@H](CO)[C@@H](O)[C@H]2O)c(=O)n1,51,5,4,-6,52*,-4,50*,59*
COC(=O)c1ccccc1NC(=O)CSc1nnc(-c2cccnc2)o1,18,2,6,-12,-1,-8,x,x
CC(=O)c1c(C)[nH]c(C(=O)Nc2ccccc2N2CCOCC2)c1C,-18,-56,2,15,-5,11,x,x
CC(C)(C)Nc1nc(-c2ccc3c(c2)CCN3C(=O)C2CC2)cs1,2,-5,0,0,-93,20,x,x
COc1cc(C(=O)NCC(c2ccc(F)cc2)N2CCOCC2)ccc1OCc1ccccc1Cl (stereo not drawn),11,3,40,2,30,21,x,x
COCCn1c(=NC(=O)c2sc3ccccc3c2Cl)sc2cc(S(N)(=O)=O)ccc21,6,-2,5,19,41,28,x,x
Cc1ccc(C)c(NC(=O)/C(C#N)=C/c2cn(CC(=O)NCc3ccco3)c3ccccc23)c1,82*,43,95*,1,92*,11,78*,89*
CCc1ccc(NC(=O)c2nc(S(=O)(=O)Cc3ccccc3)ncc2Cl)cc1,105*,10,72,46,99*,-17,84*,51*
N#Cc1ccccc1S(=O)(=O)N1CCN(c2nc(-c3cccnc3)nc3ccccc23)CC1,x,x,x,x,54*,x,47*,76*
Cc1ccc(OCCNC(=O)c2cccc(S(=O)(=O)NCc3ccccc3)c2)cc1,x,x,x,x,60*,x,77*,54*
O=Cc1cccnc1SCc1ccccc1,0,3,5,9,48,9,x,x
C=CCn1c(SCC(=O)Nc2cc(Cl)ccc2C(=O)O)nc2sc(C)c(C)c2c1=O,38,x,-5,x,23,x,x,x
COc1ccc2sc(-c3ccc(SC)cc3)c(-c3ccc(O)cc3)c2c1,107*,x,17,x,54*,x,29,x
CNC[C@H](CC1CCCCC1)NC[C@H](Cc1ccccc1)NCCC12CC3CC(CC(C3)C1)C2,-18,91*,114*,98*,100*,46,100*,52*
CCc1[nH]nc(C(=O)NC2CCCc3c2cnn3-c2cc(C)cc(C)c2)c1C (stereo not drawn),19,9,-7,7,76*,9,81*,95*
COc1ccc(C2c3ccsc3CCN2C(C)=O)cc1 (stereo not drawn),-2,-7,-2,3,-20,-12,x,x
O=C1CCC(C(=O)Nc2cc(C(F)(F)F)ccc2-n2cncn2)=NN1,11,-1,x,1,17,1,x,x
Cc1ccccc1C(=O)N1CCC(C(=O)OCc2ccccc2Cl)CC1,8,x,-2,x,14,x,x,x
N#Cc1c(N)nc(SCC(=O)NCCc2ccccc2)c(C#N)c1-c1cccs1,6,-1,-3,-4,63*,10,15,x
CN1CCN(Cc2cc(COCc3ccccc3)c3cccnc3c2O)CC1,1,109*,-2,3,60*,77*,75*,30
CC(Nc1nc(-c2ccc(Cl)cc2)cs1)c1nc2cc(Cl)c(N3CCCCC3)cc2n1CCOCCO (stereo not drawn),u,-2,3,41,51*,37,2,x
O=C(Nc1ccc(F)cc1)c1nc[nH]c1C(=O)Nc1ccc([N+](=O)[O-])cc1,32,x,15,x,92*,-74,26,x
Cc1ccccc1NC(=S)N=Nc1c(O)n(C)c2ccc(S(=O)(=O)N3CCOCC3)cc12,54,-1,53,46,43,44,x,x
CCOC(=O)NC(C(Cl)(Cl)Cl)S(=O)(=O)c1ccccc1 (stereo not drawn),9,12,-11,-1,4,-28,x,x
CC1=CC(C)(C)N2C(=O)C3(C(C#N)=C(N)Oc4cc(O)ccc43)c3c(C)c(C)cc1c32 (stereo not drawn),44,8,-4,7,68*,21,61*,48*
SMILES,CSC inhib,Calb FLC,Beta apoptosis,SKKanGAS inh,Mdm2 MdmX PPI,T cruzi repl,Mdm2-MdmX conf,FLuc counter
COCCCNC(=O)C[C@H]1C[C@H](C(=O)N2CCOCC2)[C@@]2(C)c3[nH]c4cc(CCC(=O)N(C)C)ccc4c3CCN2C1=O,x,x,x,x,64*,x,-24,x
Cc1noc(C)c1NC(=O)Nc1cccc2c1O[C@@H](CN(C)Cc1ccc3c(c1)OCO3)[C@@H](C)CN([C@H](C)CO)C2=O,12,x,-5,x,26,x,x,x
COc1ccc(SCCN2CC[C@@H](C(C)(C)C)CCC2=O)cc1,18,x,-1,x,-8,x,x,x
CC(=O)N1CCC(=NNC(=O)c2cc3ccccc3cc2O)CC1,-16,82*,-2,10,62*,-8,51*,58*
CCCCn1c(N)c(N(C)C(=O)c2ccccc2Oc2ccccc2)c(=O)[nH]c1=O,x,x,-8,x,25,x,x,x
Cn1cncc1C#Cc1c(-c2ccc(S(C)(=O)=O)cc2)sc2ccccc12,x,x,x,x,65*,x,28,x
Cc1ccc(O)c(NC(=S)NC(=O)c2ccc(-c3ccc(Cl)cc3)o2)c1,-2,29,u,96*,51*,-13,28,x
COCCNC(=O)c1cnn2c(C(F)F)cc(-c3ccc(C)cc3)nc12,7,3,0,-7,12,23,x,x
O=C(Nc1ccc(NC(=O)c2cccnc2)cc1)c1ccccc1,-9,2,0,-4,-8,-11,x,x
CCOc1ccc(NC2=NCC(=O)N2CCc2ccccc2)cc1,-12,4,-4,2,-39,-2,x,x
